According to ChEMBL document CHEMBL3259688, “Synthesis and structure-activity relationship studies of conformationally flexible tetrahydroisoquinolinyl triazole carboxamide and triazole substituted benzamide analogues as σ2 receptor ligands” (J Med Chem, 2014):

How the values were obtained:
[1] = Displacement of [3H]DTG from sigma-2 receptor in human MCF7 cell membranes after 120 mins
[2] = Lipophilicity, log P of the compound; type: physicochemical; conditions: octanol/water
[3] = Antagonist activity at sigma-2 receptor in mouse EMT6 cells assessed as inhibition of cell proliferation after 24 hrs by MTS assay; type: cell-based; conditions: EMT6, 24 h
In short: (§1)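 EMT-6 mouse breast cancer cells grown in DMEM with 10% FBS and penicillin/streptomycin at 37 °C, 5% CO2. Seeded at 5 × 10^3 cells/well 24 h before dosing; serial dilutions from DMSO stocks, final DMSO ≤1.0%. Exposure 24 or 48 h, then MTS reagent 1–2 h at 37 °C, absorbance 490 nm vs untreated cells. EC50 from dose–response curves; triplicate wells, mean ± SEM of three independent experiments.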

[4] = Binding affinity to sigma-2 receptor (unknown origin); parameters: species or system Homo sapiens
[5] = Antagonist activity at sigma-2 receptor in mouse EMT6 cells assessed as inhibition of cell proliferation after 48 hrs by MTS assay; type: cell-based; conditions: EMT6, 48 h; in short: as §1
[6] = Selectivity ratio of Ki for sigma-1 receptor in guinea pig brain membrane homogenate to Ki for sigma-2 receptor in rat liver membrane homogenate; type: cell membranes
[7] = Displacement of [3H]DTG from sigma-2 receptor in rat liver membrane homogenate after 2 hrs by liquid scintillation counting analysis in presence of pentazocine; type: cell membranes
[8] = biological target: Sigma non-opioid intracellular receptor 1 (Cavia porcellus, UniProt Q60492); assay: Displacement of (+)-[3H]pentazocine from sigma-1 receptor in guinea pig brain membrane homogenate after 90 mins by liquid scintillation counting analysis; type: cell membranes
Sequence of Sigma non-opioid intracellular receptor 1 (Cavia porcellus, UniProt Q60492) (Q60492 whole entry): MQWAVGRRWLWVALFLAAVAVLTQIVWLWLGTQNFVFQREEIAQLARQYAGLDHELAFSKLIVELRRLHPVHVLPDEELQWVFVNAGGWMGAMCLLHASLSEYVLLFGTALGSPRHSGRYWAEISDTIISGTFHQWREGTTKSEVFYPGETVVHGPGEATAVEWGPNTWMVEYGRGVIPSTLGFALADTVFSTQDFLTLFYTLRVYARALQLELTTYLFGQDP
In short: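 Nonspecific binding with cold haloperidol. Compounds from DMSO or ethanol, diluted in 50 mM Tris-HCl, 150 mM NaCl, 100 mM EDTA, pH 7.4. Stopped with ice-cold 10 mM Tris-HCl/150 mM NaCl pH 7.4, filtered on fiberglass, washed, scintillation counted.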

EMT6 = assay: Selectivity ratio of Ki for sigma-1 receptor in mouse EMT6 cell membranes to Ki for sigma-2 receptor in mouse EMT6 cell membranes; type: cell-based
[9] = Displacement of 5-bromo-N-(4-(3,4-dihydro-6,7-dimethoxyisoquinolin-2(1H)-yl)butyl)-2,3-dimethoxybenzamide from sigma-2 receptor in mouse EMT6 cell membranes after 60 mins by Scatchard plot analysis
[10] = biological target: Sigma non-opioid intracellular receptor 1 (Mus musculus, UniProt O55242); assay: Displacement of 5-bromo-N-(4-(3,4-dihydro-6,7-dimethoxyisoquinolin-2(1H)-yl)butyl)-2,3-dimethoxybenzamide from sigma-1 receptor in mouse EMT6 cell membranes after 60 mins by Scatchard plot analysis
Sequence of Sigma non-opioid intracellular receptor 1 (Mus musculus, UniProt O55242) (O55242 whole entry): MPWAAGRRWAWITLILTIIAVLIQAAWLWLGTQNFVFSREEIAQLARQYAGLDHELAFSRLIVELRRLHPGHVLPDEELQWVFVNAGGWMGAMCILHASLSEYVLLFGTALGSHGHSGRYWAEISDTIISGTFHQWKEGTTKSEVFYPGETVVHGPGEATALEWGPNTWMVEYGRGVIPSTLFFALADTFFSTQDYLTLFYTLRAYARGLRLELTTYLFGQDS

[11] = biological target: Sigma non-opioid intracellular receptor 1 (Homo sapiens, UniProt Q99720); assay: Binding affinity to sigma-1 receptor (unknown origin)
Sequence of Sigma non-opioid intracellular receptor 1 (Homo sapiens, UniProt Q99720) (Q99720 whole entry): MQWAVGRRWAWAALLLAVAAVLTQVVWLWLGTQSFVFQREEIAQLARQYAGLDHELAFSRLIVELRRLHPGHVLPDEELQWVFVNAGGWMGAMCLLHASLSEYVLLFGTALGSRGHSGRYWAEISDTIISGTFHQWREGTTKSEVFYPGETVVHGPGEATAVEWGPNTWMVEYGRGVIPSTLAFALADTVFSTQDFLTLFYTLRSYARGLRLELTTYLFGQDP

Homo sapiens = organism: Homo sapiens; assay: Selectivity ratio of Ki for sigma-1 receptor (unknown origin) to Ki for sigma-2 receptor (unknown origin)

Row | Structure (SMILES) | Ratio Ki [6] | Ki [7] | Ki [8] | also measured
1 | COc1cccc2c1CCCC2CCCN1CCN(C2CCCCC2)CC1 (configuration not stated) | – | – | – | Ki [1]: 0.28 nM; logP [2]: 5
2 | Fc1ccc(-n2cc(CCCCN3CCC4(CC3)OCc3ccccc34)c3ccccc32)cc1 [SIRAMESINE] | – | – | – | EC50 [3]: 14900 nM; logP [2]: 6.07; Ki [4]: 0.12 nM; EC50 [5]: 5300 nM
3 | COc1cc2c(cc1OC)CN(CCCCNC(=O)c1cc(-n3cc(-c4cncn4C)nn3)ccc1OC)CC2 | 307 | 20.7 nM | 6360 nM | –
4 | COc1cc2c(cc1OC)CN(CCCCNC(=O)c1cc(-n3cc(CN(C)C)nn3)ccc1OCCF)CC2 | 232 | 94 nM | 21900 nM | –
5 | COc1cc2c(cc1OC)CN(CCCCNC(=O)c1cn(Cc3ccc(OCCF)cc3)nn1)CC2 | 447 | 48.2 nM | 21500 nM | –
6 | COc1cc2c(cc1OC)CN(CCCCNC(=O)c1cn(Cc3ccccc3)nn1)CC2 | 361 | 12.4 nM | 4480 nM | –
7 | COc1cc2c(cc1OC)CN(CCCCNC(=O)c1cc(C#N)ccc1OCc1cn(CCF)nn1)CC2 | 442 | 31.9 nM | 14100 nM | –
8 | COc1cc2c(cc1OC)CN(CCCCNC(=O)c1cn(-c3ccccc3OCCF)nn1)CC2 | 713 | 24 nM | 17100 nM | –
9 | COc1cccc(Cn2cc(-c3ccc(C(=O)NCCCCN4CCc5cc(OC)c(OC)cc5C4)cc3)nn2)c1 | 174 | 66.2 nM | 11500 nM | –
10 | COc1cc2c(cc1OC)CN(CCCCNC(=O)c1cn(Cc3cccc(OCCF)c3)nn1)CC2 | 744 | 62.1 nM | 46300 nM | –
11 | COc1cc2c(cc1OC)CN(CCCCNC(=O)c1cn(-c3ccccc3OC)nn1)CC2 | 8740 | 1.5 nM | 13100 nM | –
12 | COc1cc2c(cc1OC)CN(CCCCNC(=O)c1cc(C)ccc1OCCF)CC2 | – | – | – | Ratio Ki (EMT6): 48; Ki [9]: 6.59 nM; Ki [10]: 330 nM; logP [2]: 3.74
13 | COc1cccc(-n2cc(C(=O)NCCCCN3CCc4cc(OC)c(OC)cc4C3)nn2)c1 | 6730 | 3 nM | 20200 nM | –
14 | COc1cccc(Cn2cc(C(=O)NCCN3CCc4cc(OC)c(OC)cc4C3)nn2)c1 | 373 | 214 nM | 80100 nM | –
15 | COc1cc2c(cc1OC)CN(CCCCNC(=O)c1cc(I)ccc1OCCF)CC2 | – | – | – | Ki [9]: 1.06 nM; Ki [10]: 1300 nM; logP [2]: 4.61
16 | COc1cccc(Cn2cc(-c3cccc(C(=O)NCCCCN4CCc5cc(OC)c(OC)cc5C4)c3)nn2)c1 | 26 | 66 nM | 1750 nM | –
17 | COc1ccc(Cn2cc(C(=O)NCCCCN3CCc4cc(OC)c(OC)cc4C3)nn2)cc1 | 669 | 5 nM | 3350 nM | –
18 | COc1cc2c(cc1OC)CN(CCNC(=O)c1cn(-c3ccccc3OC)nn1)CC2 | 103 | 150 nM | 15500 nM | –
19 | COc1cc2c(cc1OC)CN(CCCCNC(=O)c1ccc(-c3cn(CCOCCOCCF)nn3)cc1)CC2 | 75 | 212 nM | 16000 nM | –
20 | C#CCOc1ccc(C#N)cc1C(=O)NCCCCN1CCc2cc(OC)c(OC)cc2C1 | 301 | 12.2 nM | 3680 nM | –
21 | COc1cccc(Cn2cc(C(=O)NCCCCN3CCc4cc(OC)c(OC)cc4C3)nn2)c1 | 1180 | 10.7 nM | 12700 nM | –

Row | Structure (SMILES) | Ratio Ki [6] | Ki [7] | Ki [8] | also measured
22 | COc1ccc(-n2cc(C(=O)NCCCCN3CCc4cc(OC)c(OC)cc4C3)nn2)cc1 | 7120 | 5.5 nM | 39200 nM | EC50 [3]: > 200000 nM; EC50 [5]: > 200000 nM
23 | COc1cc2c(cc1OC)CN(CCCCNC(=O)c1cn(-c3cccc(OCCF)c3)nn1)CC2 | 715 | 25.1 nM | 17900 nM | –
24 | COc1cc2c(cc1OC)CN(CCCCNC(=O)c1cc(-n3cc(COCCOCCF)nn3)ccc1OC)CC2 | 174 | 66 nM | 11500 nM | –
25 | COc1ccccc1Cn1cc(-c2ccc(C(=O)NCCCCN3CCc4cc(OC)c(OC)cc4C3)cc2)nn1 | 156 | 55 nM | 8580 nM | –
26 | COc1ccccc1Cn1cc(C(=O)NCCN2CCc3cc(OC)c(OC)cc3C2)nn1 | 118 | 156 nM | 18600 nM | –
27 | COc1cc2c(cc1OC)CN(CCCCNC(=O)c1cc(-n3cc(CN(C)C)nn3)ccc1OC)CC2 | 395 | 56.8 nM | 22400 nM | –
28 | COc1cc2c(cc1OC)CN(CCCCNC(=O)c1cn(Cc3ccc(O)cc3)nn1)CC2 | 5480 | 11.6 nM | 63500 nM | –
29 | COc1cc2c(cc1OC)CN(CCCCNC(=O)c1cn(-c3ccc(OCCF)cc3)nn1)CC2 | 2120 | 21.9 nM | 46300 nM | –
30 | COc1cc2c(cc1OC)CN(CCCCNC(=O)c1c[nH]nn1)CC2 | 10.7 | 1020 nM | 11000 nM | –
31 | COc1ccc(-n2cc(C(=O)NCCN3CCc4cc(OC)c(OC)cc4C3)nn2)cc1 | > 243 | 410 nM | > 100000 nM | –
32 | COc1ccc(Cn2cc(-c3ccc(C(=O)NCCCCN4CCc5cc(OC)c(OC)cc5C4)cc3)nn2)cc1 | 406 | 31.4 nM | 12600 nM | –
33 | COc1cc2c(cc1OC)CN(CCCCNC(=O)c1cn(Cc3cccc(O)c3)nn1)CC2 | 359 | 22.5 nM | 8080 nM | –
34 | COc1cc2c(cc1OC)CN(CCCCNC(=O)c1cc(C)ccc1OC)CC2 | – | – | – | Ki [10]: 3080 nM; logP [2]: 3.55
35 | COc1cc2c(cc1OC)CN(CCCCNC(=O)c1ccc(-c3cn(CCF)nn3)cc1)CC2 | 517 | 139 nM | 71900 nM | –
36 | COc1ccccc1Cn1cc(C(=O)NCCCCN2CCc3cc(OC)c(OC)cc3C2)nn1 | 2120 | 9.7 nM | 20600 nM | –
37 | CN1CC[C@]2(c3cccc(O)c3)CC/C(=C/c3ccc(Cl)c(Cl)c3)[C@@H]1C2 | – | – | – | Ki [11]: 7460 nM; Ratio Ki (Homo sapiens): 557; logP [2]: 4.34; Ki [4]: 13.4 nM
38 | CN1CC[C@]2(c3cccc(O)c3)CC/C(=C/c3ccccc3)[C@@H]1C2 | – | – | – | Ki [11]: 3060 nM; Ratio Ki (Homo sapiens): 185; logP [2]: 3.22; Ki [4]: 16.5 nM
39 | COc1cc2c(cc1OC)CN(CCCCNC(=O)c1ccc(-c3cn(CCOCCF)nn3)cc1)CC2 | 107 | 137 nM | 14700 nM | –
40 | COc1cccc(-n2cc(C(=O)NCCN3CCc4cc(OC)c(OC)cc4C3)nn2)c1 | 426 | 180 nM | 76700 nM | –
41 | COc1ccc(Cn2cc(C(=O)NCCN3CCc4cc(OC)c(OC)cc4C3)nn2)cc1 | 906 | 93.2 nM | 84500 nM | –
